Source: ChEMBL document CHEMBL2401702, “A class of sulfonamides with strong inhibitory action against the α-carbonic anhydrase from Trypanosoma cruzi” (J Med Chem, 2013)
pKi: −log10 of the molar value. Activity calls are given as the source filed them. No cut-off for these calls is given here.

How the values were obtained:
[1] = Inhibition of Trypanosoma cruzi carbonic anhydrase preincubated for 15 mins to 6 hrs by CO2 hydration stopped-flow assay
Method in brief: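 Recombinant TcCA prepared in-house. Stopped-flow CO2 hydration assay with 0.2 mM phenol red read at 557 nm, in 20 mM HEPES pH 7.5 with 20 mM Na2SO4, at 20 °C. CO2 1.7–17 mM. Initial rates taken over 10–100 s and uncatalyzed rates subtracted. Inhibitor diluted down to 0.01 nM and preincubated with enzyme 15 min at room temperature or 6 h at 4 °C. KI by nonlinear least squares, mean of ≥3 determinations.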

Carbonic anhydrase 1 = Carbonic anhydrase 1 (Homo sapiens, UniProt P00915); assay: Inhibition of human carbonic anhydrase 1 preincubated for 15 mins to 6 hrs by CO2 hydration stopped-flow assay
Carbonic anhydrase 1, sequence (P00915 whole entry): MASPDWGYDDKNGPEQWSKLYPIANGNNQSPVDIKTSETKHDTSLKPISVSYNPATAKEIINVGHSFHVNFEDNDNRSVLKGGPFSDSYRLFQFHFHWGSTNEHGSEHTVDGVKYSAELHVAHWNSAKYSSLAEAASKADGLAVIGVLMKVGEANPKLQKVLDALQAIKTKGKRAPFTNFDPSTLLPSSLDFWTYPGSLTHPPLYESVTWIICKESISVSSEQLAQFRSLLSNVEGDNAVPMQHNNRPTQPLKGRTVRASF

Carbonic anhydrase 2 = Carbonic anhydrase 2 (Homo sapiens, UniProt P00918); assay: Inhibition of human carbonic anhydrase 2 preincubated for 15 mins to 6 hrs by CO2 hydration stopped-flow assay
Trypanosoma cruzi = assay: Antitrypanosomal activity against Trypanosoma cruzi epimastigotes at 64 to 256 uM by ELISA; type: functional, organism-based
Method in brief: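 Resazurin viability assay on log-phase T. cruzi epimastigotes (strains DM28 and Y). Cultures seeded 24 h at 28 °C, plated and incubated a further 48 h at 28 °C. Resazurin added, incubation 1–6 h, then dual-wavelength absorbance at 490 and 595 nm with background subtracted. Compounds tested at 256, 128 and 64 μM. Benznidazole as reference. Three experiments, each in triplicate.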

Row | SMILES | pKi [1] | other results
1 | NS(=O)(=O)c1ccc(NC(=O)Cc2ccc(F)cc2)cc1 | 8.07 | –
2 | COc1ccc(CC(=O)NCCc2ccc(S(N)(=O)=O)cc2)cc1 | 8.12 | pKi (Carbonic anhydrase 1): 8.43; pKi (Carbonic anhydrase 2): 9.09
3 | NS(=O)(=O)c1ccc(NC(=O)Cc2ccccc2Br)c(Cl)c1 | 8.11 | –
4 | NS(=O)(=O)c1ccc(NC(=O)Cc2ccc(Cl)cc2)cc1 | 8.57 | –
5 | NS(=O)(=O)c1nnc(NC(=O)Cc2ccc(F)cc2)s1 | 8.12 | –
6 | NS(=O)(=O)c1ccc(NC(=O)Cc2ccc(Cl)cc2)c(Br)c1 | 8.15 | –
7 | COc1ccc(CC(=O)Nc2ccc(S(N)(=O)=O)cc2F)cc1 | 8.39 | –
8 | COc1ccc(CC(=O)Nc2ccc(S(N)(=O)=O)cc2)cc1 | 8.10 | –
9 | NS(=O)(=O)c1ccc(CCNC(=O)Cc2ccc(F)cc2)cc1 | 8.04 | –
10 | NS(=O)(=O)c1ccc(NC(=O)Cc2ccccc2Br)c(Br)c1 | 7.96 | –
11 | NS(=O)(=O)c1ccc(NC(=O)Cc2ccc(F)cc2)c(Cl)c1 | 8.15 | –
12 | COc1ccc(CC(=O)NCc2ccc(S(N)(=O)=O)cc2)cc1 | 8.13 | –
13 | NS(=O)(=O)c1ccc(NC(=O)Cc2ccc(Cl)cc2)c(Cl)c1 | 8.11 | –
14 | NS(=O)(=O)c1ccc(NC(=O)Cc2ccc(F)cc2)c(Br)c1 | 8.05 | –
15 | NS(=O)(=O)c1ccc(NC(=O)Cc2ccc(Cl)cc2)c(F)c1 | 8.92 | Activity (Trypanosoma cruzi): inactive
16 | COc1ccc(CC(=O)Nc2ccc(S(N)(=O)=O)cc2Cl)cc1 | 8.10 | –
17 | NS(=O)(=O)c1ccc(CNC(=O)Cc2ccc(Cl)cc2)cc1 | 7.90 | –
18 | NS(=O)(=O)c1nnc(NC(=O)Cc2ccc(Cl)cc2)s1 | 9.02 | Activity (Trypanosoma cruzi): inactive
19 | NS(=O)(=O)c1ccc(CCNC(=O)Cc2ccccc2Br)cc1 | 8.48 | Activity (Trypanosoma cruzi): inactive

Continued by rising pKi [1], values first:

Row | pKi [1] | SMILES | other results
21 | 7.93 | NS(=O)(=O)c1ccc(CCNC(=O)Cc2ccc(Cl)cc2)cc1 | pKi (Carbonic anhydrase 1): 8.01; pKi (Carbonic anhydrase 2): 8.19
22 | 8.05 | NS(=O)(=O)c1ccc(CNC(=O)Cc2ccccc2Br)cc1 | –
23 | 8.05 | NS(=O)(=O)c1ccc(NC(=O)Cc2ccccc2Br)cc1 | –
24 | 8.08 | NS(=O)(=O)c1ccc(NC(=O)Cc2ccc(F)cc2)c(F)c1 | –
25 | 8.14 | COc1ccc(CC(=O)Nc2ccc(S(N)(=O)=O)cc2Br)cc1 | –
26 | 8.43 | NS(=O)(=O)c1ccc(CNC(=O)Cc2ccc(F)cc2)cc1 | –
27 | 8.80 | NS(=O)(=O)c1ccc(NC(=O)Cc2ccccc2Br)c(F)c1 | Activity (Trypanosoma cruzi): inactive
28 | 9.08 | NS(=O)(=O)c1nnc(NC(=O)Cc2ccccc2Br)s1 | –
29 | 9.29 | COc1ccc(CC(=O)Nc2nnc(S(N)(=O)=O)s2)cc1 | Activity (Trypanosoma cruzi): inactive
